Experimental data published in BindingDB's records for doi:10.1021/jm0504454 (Sapienza University of Rome, 2005).

The molecules below were run against RNA-directed RNA polymerase (UniProt O39930) (assay: Inhibitory concentration against NS5B HCV polymerase using [alpha-32P]UTP as radioligand (30 degree C for 2 h, at pH 7.5 with Tris-HCl buffer)).
In short: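 Recombinant HCV RdRp (1 nM) in 20 mM Tris-HCl pH 7.5, 5 mM MgCl2, 1 mM DTT, 1 mM EDTA, RNase inhibitor, 50 µg/mL actinomycin D, 10 µg/mL RNA template, 0.5 mM ATP/CTP/GTP, [α-32P]UTP, limiting nucleotide 10 µM. 30 °C, 2 h; proteinase K stop, extraction, urea-PAGE, phosphorimaging. IC50s rescaled by a reference inhibitor's measured/literature IC50 ratio.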

RNA-directed RNA polymerase, sequence (O39930 whole entry): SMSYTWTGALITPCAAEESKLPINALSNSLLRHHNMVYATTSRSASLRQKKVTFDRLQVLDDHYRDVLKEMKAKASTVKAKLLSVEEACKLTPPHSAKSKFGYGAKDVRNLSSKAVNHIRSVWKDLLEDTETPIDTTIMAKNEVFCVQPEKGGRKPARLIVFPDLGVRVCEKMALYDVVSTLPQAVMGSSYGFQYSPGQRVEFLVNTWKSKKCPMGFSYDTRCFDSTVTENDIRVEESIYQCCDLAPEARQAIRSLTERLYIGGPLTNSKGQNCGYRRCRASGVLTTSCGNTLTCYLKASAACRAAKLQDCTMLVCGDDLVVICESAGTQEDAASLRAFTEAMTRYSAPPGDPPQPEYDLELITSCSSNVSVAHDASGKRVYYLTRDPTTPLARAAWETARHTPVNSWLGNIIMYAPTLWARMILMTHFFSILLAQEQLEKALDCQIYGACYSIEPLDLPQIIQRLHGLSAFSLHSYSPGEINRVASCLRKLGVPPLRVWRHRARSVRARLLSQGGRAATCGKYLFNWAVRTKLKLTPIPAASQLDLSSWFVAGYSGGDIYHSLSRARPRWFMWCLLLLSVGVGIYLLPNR

| Compound | IC50 [µM] |
| --- | --- |
| O=C(O)C(=O)CC(=O)c1ccc(N2CCCCC2)s1 [(Z)-2-Hydroxy-4-oxo-4-(5-piperidin-1-yl-thiophen-2-yl)-but-2-enoic acid] | 8.2 |
| O=C(O)C(=O)CC(=O)c1cccc(OCc2cccc(Oc3ccccc3)c2)c1 [(Z)-2-Hydroxy-4-oxo-4-[3-(3-phenoxy-benzyloxy)-phenyl]-but-2-enoic acid] | 50 |
| O=C(C=Cc1c[nH]c2ccc(Cl)cc12)CC(=O)C(=O)O [(Z)-6-((E)-5-Chloro-1H-indol-3-yl)-2-hydroxy-4-oxo-hexa-2,5-dienoic acid] | 18 |
| O=C(O)C(=O)CC(=O)c1cccc(Oc2ccccc2)c1 | 19 |
| Cc1ccccc1Cn1cccc1C=CC(=O)CC(=O)C(=O)O [(Z)-6-[1-((E)-obenzyl)-1H-Pyrrol-2-yl]-2-hydroxy-4-oxo-hexa-2,5-dienoic acid] | 18 |
| O=C(O)C(=O)CC(=O)c1cccc(-c2ccccc2)c1 | 28 |
| O=C(C=Cc1cccn1Cc1cccc(F)c1)CC(=O)C(=O)O [(Z)-6-[1-(3-Fluoro-benzyl)-1H-pyrrol-2-yl]-2-hydroxy-4-oxo-hexa-2,5-dienoic acid] | 18 |
| N#Cc1cccc(Cl)c1COc1cc(O)cc(C(=O)CC(=O)C(=O)O)c1 [(Z)-4-[3-(2-Chloro-6-cyano-benzyloxy)-5-hydroxy-phenyl]-2-hydroxy-4-oxo-but-2-enoic acid] | 0.1 |
| Cc1ccc(Cn2cccc2C=CC(=O)CC(=O)C(=O)O)cc1 | 28 |
| O=C(O)C(=O)CC(=O)c1cc(I)cn1Cc1ccc(F)cc1 [(Z)-4-[1-(4-Fluoro-benzyl)-4-iodo-1H-pyrrol-2-yl]-2-hydroxy-4-oxo-but-2-enoic acid] | 18 |
| Cn1cc(C(=O)c2ccc(F)cc2)cc1C=CC(=O)CC(=O)C(=O)O [(Z)-6-[4-(4-Fluoro-benzoyl)-1-methyl-1H-pyrrol-2-yl]-2-hydroxy-4-oxo-hexa-2,5-dienoic acid] | 16 |
| O=C(O)C(=O)CC(=O)c1cccc(OCc2ccc(-c3ccccc3)cc2)c1 [(Z)-4-[3-(Biphenyl-4-ylmethoxy)-phenyl]-2-hydroxy-4-oxo-but-2-enoic acid] | 50 |
| O=C(O)C(=O)CC(=O)c1cccn1Cc1ccc2ccccc2c1 [(Z)-2-Hydroxy-4-(1-naphthalen-2-ylmethyl-1H-pyrrol-2-yl)-4-oxo-but-2-enoic acid] | 13 |
| N#CCCCCn1cccc1C(=O)CC(=O)C(=O)O [(Z)-4-[1-(4-Cyano-butyl)-1H-pyrrol-2-yl]-2-hydroxy-4-oxo-but-2-enoic acid] | 13 |
| COc1ccc(Cn2cccc2C=CC(=O)CC(=O)C(=O)O)cc1 | 16 |
| O=C(O)C(=O)CC(=O)c1cccn1Cc1ccc(O)cc1 [(Z)-2-Hydroxy-4-[1-(4-hydroxy-benzyl)-1H-pyrrol-2-yl]-4-oxo-but-2-enoic acid] | 13 |
| O=C(O)C(=O)CC(=O)c1ccco1 | 50 |
| O=C(O)C(=O)CC(=O)c1cccc(NC(=O)C(=O)O)c1 [(Z)-2-Hydroxy-4-[3-(oxalyl-amino)-phenyl]-4-oxo-but-2-enoic acid] | 19 |
| O=C(O)C(=O)CC(=O)c1ccsc1Cc1ccc(F)cc1 [(Z)-4-[2-(4-Fluoro-benzyl)-thiophen-3-yl]-2-hydroxy-4-oxo-but-2-enoic acid] | 18 |
| Cc1cc(C)c(C(=O)CC(=O)C(=O)O)s1 [(Z)-4-(3,5-Dimethyl-thiophen-2-yl)-2-hydroxy-4-oxo-but-2-enoic acid] | 8.2 |
